Laboratory results as given in ChEMBL document CHEMBL1129607, “Paracyclophanes: a novel class of water-soluble inhibitors of HIV proteinase” (J Med Chem, 1996).
≈ marks a conversion by molar mass, not a printed value.

Assays:
[1] = Area Under Curve was measured by ploting the graph between concentration verses time; assay type: ADME
Summary of the method: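 Female Balb/c mice (n = 2 per time point) were fasted 24 h before and throughout the study, with water ad libitum. Compound was given by oral gavage at 125 mg/kg in a microemulsion formulation. Plasma levels were measured by solid-phase extraction and HPLC.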

[2] = tested on: MT4; test: Antiviral activity for inhibition of HIV-2 proteinase was assayed in infected MT-4 cells; assay type: functional, cell-based; details: Homo sapiens
[3] = target: T1, Human immunodeficiency virus type 1 protease (Human immunodeficiency virus 1, UniProt Q72874); test: Inhibition of HIV-1 proteinase was assayed in infected MT-4 cells; assay type: cell-based, MT4
[4] = target: Cathepsin D (Homo sapiens, UniProt P07339); test: The compound was tested for inhibition of Human Cathepsin D
[5] = Inhibitory concentration against HIV-1 strain IIIB infected T4 lymphocytes; assay type: functional, cell-based
Summary of the method: (§1)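 T4-lymphocytes were purified from healthy donor human […] and stimulated with PHA. Cells were infected with HIV-1 IIIB or HIV-2 MS and kept in IL-2 medium. Compound was added after stimulation and virus adsorption. Every 3-4 days, half the supernatant was replaced with fresh IL-2 medium containing compound.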

[6] = tested on: Human immunodeficiency virus 1; test: Antiviral activity against HIV-1 IIIB induced cytopathic effect in de novo infected MT-4 cells; assay type: functional, organism-based; details: Human immunodeficiency virus 1, MT4
Summary of the method: (§2)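 MT4 cells were infected de novo with HIV-1 IIIB or HIV-2 EHO, and compound was added after adsorption. Mock-infected cells were run in parallel. After 5 days, viability was read spectrophotometrically by in situ MTT reduction.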

[7] = Inhibitory concentration against HIV-2 strain MS infected T4 lymphocytes; assay type: functional, cell-based; summary of the method: as §1
[8] = target: T1, Human immunodeficiency virus type 1 protease; test: Compound was tested for inhibition of HIV-1 protease was assayed in infected MT-4 cells; assay type: cell-based, MT4
[9] = Aqueous solubility in phosphate buffer of pH 7.4
[10] = tested on: MT4; test: Antiviral activity against HIV-2 induced cytopathic effect in de novo infected MT-4 cells; assay type: functional, cell-based; details: Homo sapiens; summary of the method: as §2

Cathepsin D, sequence (P07339 65-162 limits assumed): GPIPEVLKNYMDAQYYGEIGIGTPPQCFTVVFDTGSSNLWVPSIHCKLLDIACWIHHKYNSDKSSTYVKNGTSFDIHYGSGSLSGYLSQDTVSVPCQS
Cathepsin D, sequence (P07339 169-412 limits assumed): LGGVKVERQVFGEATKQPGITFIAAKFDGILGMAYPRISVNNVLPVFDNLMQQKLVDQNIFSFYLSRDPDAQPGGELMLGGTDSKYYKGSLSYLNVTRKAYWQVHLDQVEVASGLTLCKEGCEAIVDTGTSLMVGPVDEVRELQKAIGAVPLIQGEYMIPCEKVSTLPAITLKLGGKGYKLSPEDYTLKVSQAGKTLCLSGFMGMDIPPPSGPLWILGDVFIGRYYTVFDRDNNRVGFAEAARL

Compound	Ki [3] [nM]	IC50 [6] [nM]	further results
CC(C)[C@H](NC(=O)OCc1ccccc1)C(=O)N[C@@H](Cc1ccccc1)[C@@H](O)[C@H]1NCc2ccc(cc2)OCCOCCOCCNC(=O)[C@H](C(C)C)NC1=O	6.9	16	AUC [1]: < 0.4 µM·h; IC50 [2]: 37 nM; IC50 [4]: > 10000 nM; IC50 [5]: 3.1 nM; IC50 [7]: 17 nM
CC(C)[C@@H]1NC(=O)[C@@H]([C@H](O)[C@H](Cc2ccccc2)NC(=O)OC(C)(C)C)NCc2cccc(c2)OCCOCCNC1=O		935	
CC(C)[C@H](NC(=O)OCc1ccccc1)C(=O)N[C@@H](Cc1ccccc1)[C@@H](O)[C@H]1NCc2ccc(cc2)OCCOCCOCCOCCNC(=O)[C@H](C(C)C)NC1=O		52	
CC(C)[C@H](NC(=O)OCc1ccccc1)C(=O)N[C@@H](Cc1ccccc1)[C@@H](O)[C@H]1NCc2ccc(cc2)OCCCCNC(=O)[C@H](C(C)C)NC1=O		27	
CC(C)[C@@H]1NC(=O)[C@@H]([C@H](O)[C@H](Cc2ccccc2)NC(=O)OC(C)(C)C)NCc2ccc(cc2)OCCCCNC1=O		1810	Ki [8]: 17 nM
CC(C)[C@@H]1NC(=O)[C@@H]([C@H](O)[C@H](Cc2ccccc2)NC(=O)[C@@H](NC(=O)CSc2nncn2C)C(C)(C)C)NCc2ccc(cc2)OCCOCCNC1=O	11.1	> 3000	solubility [9]: 1710 µM (≈ 1310 µg/mL)
CC(C)[C@@H]1NC(=O)[C@@H]([C@H](O)[C@H](Cc2ccccc2)NC(=O)O[C@H]2CCOC2)NCc2ccc(cc2)OCCOCCOCCNC1=O		198	
CC(C)[C@H](NC(=O)OCc1ccccc1)C(=O)N[C@@H](Cc1ccccc1)[C@@H](O)[C@H]1NCc2cccc(c2)OCCCCNC(=O)[C@H](C(C)C)NC1=O		29	
CC(C)[C@@H]1NC(=O)[C@@H]([C@H](O)[C@H](Cc2ccccc2)NC(=O)O[C@H]2CCOC2)NCc2ccc(cc2)OCCOCCNC1=O	8.2	157	
CC(C)[C@@H]1NC(=O)[C@@H]([C@H](O)[C@H](Cc2ccccc2)NC(=O)OC(C)(C)C)NCc2ccc(cc2)OCCOCCNC1=O	14	450	
CC(C)[C@H](NC(=O)OCc1ccccc1)C(=O)N[C@@H](Cc1ccccc1)[C@@H](O)[C@H]1NCc2ccc(cc2)OCCOCCNC(=O)[C@H](C(C)C)NC1=O	7.9	21	IC50 [4]: > 10000 nM
CC(C)[C@@H]1NC(=O)[C@@H]([C@H](O)[C@H](Cc2ccccc2)NC(=O)OC(C)(C)C)NCc2cccc(c2)OCCCCNC1=O		335	
COc1ccc(CN[C@@H](C(=O)N[C@H](C(=O)NCc2nc3ccccc3[nH]2)C(C)C)[C@H](O)[C@H](Cc2ccccc2)NC(=O)[C@@H](NC(=O)OCc2ccccc2)C(C)C)cc1		29	AUC [1]: < 0.4 µM·h; solubility [9]: < 10 µM
CC(C)[C@@H]1NC(=O)[C@@H]([C@H](O)[C@H](Cc2ccccc2)NC(=O)OC(C)(C)C)NCc2ccc(cc2)OCCOCCOCCOCCNC1=O	23.2	1170	
CC(C)[C@@H]1NC(=O)[C@@H]([C@H](O)[C@H](Cc2ccccc2)NC(=O)[C@@H](NC(=O)OCc2ccccc2)C(C)(C)C)NCc2ccc(cc2)OCCOCCNC1=O	8	15	AUC [1]: 4.7 µM·h; IC50 [4]: > 10000 nM
CC(C)[C@H](NC(=O)OCc1ccccc1)C(=O)N[C@@H](Cc1ccccc1)[C@@H](O)[C@H]1NCc2cccc(c2)OCCOCCNC(=O)[C@H](C(C)C)NC1=O		60	
COc1ccc(CN[C@@H](C(=O)N[C@@H]2c3ccccc3C[C@H]2O)[C@H](O)[C@H](Cc2ccccc2)NC(=O)[C@@H](NC(=O)OCc2ccccc2)C(C)C)cc1		242	IC50 [10]: 843 nM; AUC [1]: 82.5 µM·h; IC50 [4]: > 10000 nM; solubility [9]: < 10 µM; Ki [8]: 9.5 nM
CC(C)[C@@H]1NC(=O)[C@@H]([C@H](O)[C@H](Cc2ccccc2)NC(=O)OC(C)(C)C)NCc2ccc(cc2)OCCOCCOCCNC1=O		169	
CC(C)[C@@H]1NC(=O)[C@@H]([C@H](O)[C@H](Cc2ccccc2)NC(=O)OC(C)(C)C)NCc2cccc(c2)OCCOCCOCCNC1=O	208	3000	
CC(C)[C@H](NC(=O)OCc1ccccc1)C(=O)N[C@@H](Cc1ccccc1)[C@@H](O)[C@H]1NCc2cccc(c2)OCCOCCOCCNC(=O)[C@H](C(C)C)NC1=O	7.7	211	
